Two molecules from ChEMBL document CHEMBL4680103, “In Vitro and in Vivo Anti-Trypanosoma cruzi Activity of New Arylamine Mannich Base-Type Derivatives” (J Med Chem, 2016) can be followed below.

Active and inactive are the calls of the source. The rule behind the calls is not given here.

Data set [1] deals with Trypanosoma cruzi. Kind of data set: Antitrypanosomal activity against Trypanosoma cruzi Arequipa trypomastigotes infected in BALB/c mouse assessed as reduction in parasitemia measured during acute phase (days 0 to 40 post infection) at 50 to 100 mg/kg, po dosed on alternating days (7 to 15 days post infection). Conditions: dose 50-100 mg/kg. Type of data set: functional, organism-based. In outline: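 Female BALB/c mice (8–10 weeks, 25–30 g; groups of six) were infected i.p. with 5×10^5 Arequipa blood trypomastigotes. Dosing was oral, 50 or 100 mg/kg/day, on 5 alternating days (days 7–15 pi), alongside untreated and reference-drug groups. Parasitemia was counted in 5 µL mandibular-vein blood by Neubauer chamber through day 40 pi. Data are means ± SD of six mice.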

Data set [2] concerns Trypanosoma cruzi. Kind of data set: Antitrypanosomal activity against Trypanosoma cruzi Tulahuen trypomastigote froms infected in mouse blood incubated for 24 hrs by Neubauer chamber based assay. In kind it is functional, organism-based. Put shortly: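 Mouse blood taken at peak parasitemia (day 7) was diluted with uninfected blood to 4×10^6 trypomastigotes/mL, then 1:2 in RPMI 1640. Drugs from DMSO stocks were added at 1, 10, 25, 50 and 100 µM and incubated 24 h at 4–8 °C. Parasites were counted in a Neubauer chamber in triplicate. IC50 was calculated versus control.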

Data set [3] relates to Trypanosoma cruzi. Kind of data set: Antitrypanosomal activity against Trypanosoma cruzi Arequipa trypomastigotes infected in BALB/c mouse assessed as reduction in splenomegaly by measuring weight percent of spleens […] at 50 mg/kg, po dosed on alternating days (7 to 15 days post infection) by PCR analysis (reference value: 1.603%). In kind it is functional. More on the design: scale not given: the % may be the effect or the level left.

Data set [4] relates to Trypanosoma cruzi. In words: Antitrypanosomal activity against Trypanosoma cruzi Arequipa trypomastigotes infected in BALB/c mouse assessed as reduction in parasitemia level in heart measured during acute phase (days 0 to 40 post infection) at 100 mg/kg, po dosed on alternating days (7 to 15 days post infection) by PCR analysis. In kind it is functional, organism-based.
The test system of data set [5] is Trypanosoma cruzi. In words: Antitrypanosomal activity against Trypanosoma cruzi Tulahuen epimastigote forms incubated for 72 hrs by hemocytometry. In kind it is functional, organism-based. Put shortly:
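Epimastigotes grown in MTL medium with 10% inactivated FBS at 28 °C. Compounds were dissolved in DMSO (0.01% v/v) and added at 0.1–100 µM for 72 h. Parasites were counted in a Neubauer chamber. IC50 (50% growth inhibition) was derived by linear regression of Kc values. Values are averages of four determinations.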

Data set [6] in a line: Genotoxicity in Salmonella typhimurium TA1537 at 0.03 to 2.25 ug/plate incubated for 48 hrs in presence of liver S9 fraction by Ames test. In kind it is toxicity, subcellular. Conditions: salmonella enterica subsp. enterica serovar typhimurium, s9, 48 h. In outline:
(§1)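 Preincubation Ames assay. […] Top agar with trace histidine/biotin (0.05 mM each) was added and poured onto glucose minimal agar. Plates were incubated 48 h at 37 °C and His+ revertants counted. DMSO was the negative control, with strain-appropriate positive controls. Technical triplicates.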
A general note: The Ames test detects mutagens through reverse mutation in bacteria.

In data set [7] the test system is Trypanosoma cruzi. Kind of data set: Antitrypanosomal activity against Trypanosoma cruzi infected in African green monkey Vero cells assessed as reduction in number of amastigotes per infected cell measured up to 10 days by Giemsa staining based hemocytometry. Type of data set: functional. Conditions: time day <=10. Put shortly:
(§2)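 Vero cells infected with metacyclic forms (10:1) were exposed to one concentration per compound immediately after infection for 12 h at 37 °C, 5% CO2. After washing, cultures were kept 10 days with fresh medium every 48 h. Every 48 h, % infected cells and amastigotes per infected cell (200 Giemsa-stained cells) and medium trypomastigotes (Neubauer) were scored. Means of three experiments.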

Data set [8] in a line: Genotoxicity in Salmonella typhimurium TA100 at 0.03 to 2.25 ug/plate incubated for 48 hrs in presence of liver S9 fraction by Ames test. In kind it is toxicity, subcellular. Conditions: salmonella enterica subsp. enterica serovar typhimurium, s9, 48 h. In outline:
as §1

Data set [9] concerns Trypanosoma cruzi. In words: Antitrypanosomal activity against Trypanosoma cruzi Arequipa trypomastigotes infected in BALB/c mouse assessed as reduction in parasitemia level in lung measured during acute phase (days 0 to 40 post infection) at 100 mg/kg, po dosed on alternating days (7 to 15 days post infection) by PCR analysis. Type of data set: functional, organism-based.

Data set [10] in a line: Genotoxicity in Salmonella typhimurium TA1535 at 0.03 to 2.25 ug/plate incubated for 48 hrs in presence of liver S9 fraction by Ames test. Type of data set: toxicity, subcellular. Conditions: salmonella enterica subsp. enterica serovar typhimurium, s9, 48 h. In outline: as §1
For data set [11], the system named is Trypanosoma cruzi. Kind of data set: Antitrypanosomal activity against Trypanosoma cruzi Arequipa trypomastigotes infected in BALB/c mouse assessed as reduction in parasitemia level in esophagus measured during acute phase (days 0 to 40 post infection) at 100 mg/kg, po dosed on alternating days (7 to 15 days post infection) by PCR analysis. In kind it is functional, organism-based.

Data set [12] deals with Trypanosoma cruzi. In words: Antitrypanosomal activity against Trypanosoma cruzi infected in African green monkey Vero cells assessed as reduction in number of trypomastigotes measured up to 10 days by Giemsa staining based hemocytometry. In kind it is functional. As to conditions: time day <=10. In outline:
as §2

For data set [13], the target named is Superoxide dismutase [Cu-Zn] (Homo sapiens, UniProt P00441). In words: Inhibition of human erythrocyte CuZn-SOD by NBT dye based spectrophotometry. Put shortly:
(§3)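 Fe-SOD source: Arequipa epimastigote homogenate (STE buffer pH 7.8, sonication, centrifugation, supernatant; protein by Bradford); CuZn-SOD was commercial human erythrocyte enzyme. Activity was measured as NBT reduction by superoxide in 50 mM potassium phosphate pH 7.8, with compounds at 5 concentrations (1–100 µM). A560 was read before and after 10 min under lamp light with stirring. Three rate determinations; Newman–Keuls test.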

A short description of data set [14]: Inhibition of Trypanosoma cruzi Arequipa Fe-SOD by NBT dye based spectrophotometry. In outline:
as §3

The nature of data set [15]: Genotoxicity in Salmonella typhimurium TA100 at 0.03 to 2.25 ug/plate incubated for 48 hrs in absence of liver S9 fraction by Ames test. Type of data set: toxicity. As to conditions: salmonella enterica subsp. enterica serovar typhimurium, s9, 48 h. Put shortly:
as §1

Data set [16] relates to Trypanosoma cruzi. In words: Antitrypanosomal activity against Trypanosoma cruzi Arequipa trypomastigotes infected in BALB/c mouse assessed as reduction in parasitemia level in heart measured during acute phase (days 0 to 40 post infection) at 50 to 100 mg/kg, po dosed on alternating days (7 to 15 days post infection) by PCR analysis. Type of data set: functional, organism-based. As to conditions: dose 50-100 mg/kg.

For data set [17], the system named is Trypanosoma cruzi. In words: Antitrypanosomal activity against Trypanosoma cruzi Arequipa trypomastigotes infected in BALB/c mouse assessed as parasitemia re-activation level measured during chronic phase ( day 90 post infection) at 50 mg/kg, po dosed on alternating days (7 to 15 days post infection) relative to acute phase infection (reference value: […]%). Type of data set: functional.

Data set [18] relates to Trypanosoma cruzi. Kind of data set: Inhibition of Trypanosoma cruzi Arequipa Fe-SOD at <50 uM by NBT dye based spectrophotometry. As to conditions: dose microM <50. Put shortly:
as §3

Chain of Superoxide dismutase [Cu-Zn] (P00441 whole entry): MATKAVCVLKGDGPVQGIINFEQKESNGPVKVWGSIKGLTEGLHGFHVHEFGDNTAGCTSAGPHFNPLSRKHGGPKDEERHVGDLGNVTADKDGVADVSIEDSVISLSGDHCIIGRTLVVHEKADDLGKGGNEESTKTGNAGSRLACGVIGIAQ

Regarding `O=C(CCN1CCN(c2ccc(C(F)(F)F)cc2)CC1)c1csc2ccc(F)cc12`, the result in the data set with Trypanosoma cruzi [1], with Trypanosoma cruzi [4], in the data set with Trypanosoma cruzi [9], in the data set on Trypanosoma cruzi [11] and with Trypanosoma cruzi [16] was Active. Further, the IC50 (usually the concentration needed to halve the response being measured) in the data set with Trypanosoma cruzi [2] amounted to 45.8 µM; in the data set on Trypanosoma cruzi [5], 14 µM; in data set [13], 206 µM; in data set [14] it was 102 µM. Further, the Activity in the data set on Trypanosoma cruzi [3] is listed as 1.621%; in [6], “Non-Toxic”; in data set [8], “Non-Toxic”; in data set [10] it was “Non-Toxic”; in data set [15], “Non-Toxic”. Further, the entries for the “inhibition (INH)” value in the data set on Trypanosoma cruzi [7] and in the data set on Trypanosoma cruzi [12] were 64% and 68%, respectively.
With `O=C(CCN1CCN(c2ccc(F)cc2)CC1)c1csc2ccc(F)cc12`, the result in the data set with Trypanosoma cruzi [1], in the data set on Trypanosoma cruzi [4], with Trypanosoma cruzi [9], in the data set on Trypanosoma cruzi [11] and in the data set on Trypanosoma cruzi [16] was Active. Besides, the IC50 came out at 1.9 µM with Trypanosoma cruzi [2], 0.4 µM with Trypanosoma cruzi [5], 215 µM in [13] and 16.8 µM in data set [14]. For the same molecule, the Activity in the data set with Trypanosoma cruzi [3] is recorded as 1.061%; in the data set with Trypanosoma cruzi [17] it was 0%; in [6], “Non-Toxic”; in data set [8], “Non-Toxic”; in [10], “Non-Toxic”; in data set [15], “Non-Toxic”. Moreover, the “inhibition (INH)” value was determined as 49% in the data set on Trypanosoma cruzi [7] and 47% in the data set with Trypanosoma cruzi [12]. The inhibition – broadly, the change of the read-out against control, counted positive when it falls – with Trypanosoma cruzi [18] was 100%.
